The results in this text go back to ChEMBL document CHEMBL3108717, “Dysideanones A-C, unusual sesquiterpene quinones from the South China Sea sponge Dysidea avara” (J Nat Prod, 2014).

What is called IC50 is the concentration that inhibits the measured activity by half. A lower IC50 goes with greater potency. The MIC50 is the lowest concentration that inhibits either 50% of growth or 50% of the strains tested, depending on the study.

Test [1] has as its system Staphylococcus aureus. Put plainly: Antibacterial activity against Staphylococcus aureus at 1 mg/mL. The class given is functional, organism-based.
For the next test, the system named is Aspergillus niger. Kind of test: Antifungal activity against Aspergillus niger at 1 mg/mL. The class given is functional, organism-based.
For the next test, the system named is Candida albicans. Kind of test: Antifungal activity against Candida albicans at 1 mg/mL. The class given is functional, organism-based.
In the next test the test system is Bacillus subtilis. Kind of test: Antibacterial activity against Bacillus subtilis at 1 mg/mL. The class given is functional, organism-based.
For another test, the system named is Rhodotorula glutinis. Put plainly: Antifungal activity against Rhodotorula glutinis at 1 mg/mL. The class given is functional, organism-based.
The next test has as its system HeLa. Put plainly: Cytotoxicity against human HeLa cells after 48 hrs by MTT assay. The class given is functional, cell-based. The essentials:
(§1)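 MTT assay. Cells grown in RPMI1640 or DMEM with 10% fetal bovine serum at 37 °C, 5% CO2. Adherent cells allowed to attach 12 h before dosing; suspended cells seeded at dosing, initial density 1 × 10^5 cells/mL. Tested at 1, 10, 50 and 100 μM for 48 h in triplicate, 5-fluorouracil as positive control. Cells solubilized with DMSO, OD read at 595 nm. IC50 taken from mean-OD versus concentration curves.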
(Tetrazolium dyes change colour on reduction, which living cells bring about.)

Another test concerns HepG2. Kind of test: Cytotoxicity against human HepG2 cells after 48 hrs by MTT assay. Particulars: HepG2, 48 h. The class given is functional, cell-based. The method, boiled down:
as §1

For test [2], the system named is Staphylococcus aureus. Kind of test: Antibacterial activity against methicillin/multi-drug-resistant Staphylococcus aureus assessed as growth inhibition. The class given is functional.

Structures are written as SMILES. In brackets after ≈: the same amount, converted by molar mass. Activity calls are given as the source filed them. The rule behind the calls is not given here.

In the case of `CC1=CC[C@H]2[C@H]3[C@](C)(CC4=CC(=O)C=C[C@@]42O)[C@@H](C)CC[C@]13C`, the outcome in the test with Staphylococcus aureus [1], in the test on Aspergillus niger, in the test with Candida albicans, in the test with Bacillus subtilis and in the test with Rhodotorula glutinis was inactive.

With `O=c1[nH]cc(F)c(=O)[nH]1` [FLUOROURACIL], the concentration for half-maximal inhibition (IC50) in the test with HeLa worked out at 2.3 µM; in the test with HepG2, 7.6 µM.

Turning to `C=C1[C@H]2C[C@]3(C)C(C)=CCC[C@H]3[C@]1(C)CC1=C2C(=O)C=C(OCC)C1=O`, the MIC50 in the test on Staphylococcus aureus [2] amounted to 0.2 µg/mL (≈ 0.567 µM).

With `C=C1CC[C@@H]2C3=C(C[C@]4(C)[C@@H](C)CC[C@@]1(C)[C@@H]24)C(=O)C(OCC)=CC3=O`, the IC50 in the test with HeLa came to 7.1 µM; in the test with HepG2, 9.4 µM. Moreover, the outcome in the test with Staphylococcus aureus [1], in the test on Aspergillus niger, in the test on Candida albicans, with Bacillus subtilis and in the test on Rhodotorula glutinis was inactive.

`CC1=CCC[C@H]2[C@]3(C)CC4=CC(=O)C=C[C@@]4(O)[C@]3(C)CC[C@]12C`: the outcome in the test on Staphylococcus aureus [1], with Aspergillus niger, in the test on Candida albicans, in the test with Bacillus subtilis and with Rhodotorula glutinis was inactive.
